Tests used:
[1] = target: Excitatory amino acid transporter 1 (Homo sapiens, UniProt P43003); assay: Activity against human EAAT1 transfected in HEK293 cells; type: cell-based
Method in brief: (§1)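 HEK293 lines stably expressing the human transporter were grown on poly-D-lysine plates in DMEM with 10% dialyzed FBS, pen/strep and 1 mg/mL G-418. After 16-24 h, cells were put in Krebs buffer (pH 7.4) containing inhibitor and loaded with FMP dye for 30 min at 37 °C. Plates were read at 30 °C (ex 530/em 560 nm) up to 1 min after adding 30 µM Glu. Runs were in triplicate, ≥3 times. IC50 was converted to Ki by Cheng-Prusoff.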

[2] = target: Excitatory amino acid transporter 2 (Homo sapiens, UniProt P43004); assay: Activity against human EAAT2 transfected in HEK293 cells; type: cell-based; method in brief: as §1
Sequence of Excitatory amino acid transporter 2 (P43004 whole entry): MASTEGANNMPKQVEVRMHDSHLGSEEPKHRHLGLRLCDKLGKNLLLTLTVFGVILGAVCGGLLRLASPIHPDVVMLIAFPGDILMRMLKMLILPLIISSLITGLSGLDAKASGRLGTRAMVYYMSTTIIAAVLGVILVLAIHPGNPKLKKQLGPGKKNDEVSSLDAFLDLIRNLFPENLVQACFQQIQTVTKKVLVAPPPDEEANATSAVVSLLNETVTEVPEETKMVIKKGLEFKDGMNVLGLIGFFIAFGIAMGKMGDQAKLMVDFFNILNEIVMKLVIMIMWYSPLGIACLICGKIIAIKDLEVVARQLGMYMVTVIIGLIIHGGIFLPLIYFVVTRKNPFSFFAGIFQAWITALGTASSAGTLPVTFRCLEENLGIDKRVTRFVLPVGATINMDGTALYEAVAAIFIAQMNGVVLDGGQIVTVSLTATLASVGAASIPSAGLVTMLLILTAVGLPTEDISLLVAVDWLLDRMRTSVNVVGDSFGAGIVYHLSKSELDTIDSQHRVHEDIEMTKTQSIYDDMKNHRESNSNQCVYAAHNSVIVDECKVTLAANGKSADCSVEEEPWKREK

[3] = target: T1, Excitatory amino acid transporter 3 (Homo sapiens, UniProt P43005); assay: Activity against human EAAT3 transfected in HEK293 cells; type: cell-based; method in brief: as §1
T1 sequence (P43005 whole entry): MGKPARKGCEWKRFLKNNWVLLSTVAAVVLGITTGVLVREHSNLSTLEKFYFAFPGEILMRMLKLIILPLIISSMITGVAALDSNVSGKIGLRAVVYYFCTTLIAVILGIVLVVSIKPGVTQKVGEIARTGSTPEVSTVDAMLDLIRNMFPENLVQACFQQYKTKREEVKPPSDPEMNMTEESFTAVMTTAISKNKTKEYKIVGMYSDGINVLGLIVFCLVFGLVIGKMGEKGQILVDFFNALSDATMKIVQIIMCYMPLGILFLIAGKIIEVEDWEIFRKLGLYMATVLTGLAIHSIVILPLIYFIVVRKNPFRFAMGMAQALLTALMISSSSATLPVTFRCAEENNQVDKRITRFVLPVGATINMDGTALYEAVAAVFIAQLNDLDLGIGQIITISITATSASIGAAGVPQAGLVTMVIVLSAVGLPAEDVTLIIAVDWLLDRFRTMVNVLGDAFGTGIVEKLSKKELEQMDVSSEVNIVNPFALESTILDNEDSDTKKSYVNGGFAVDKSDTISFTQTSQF

[4] = target: Metabotropic glutamate receptor 2 (Homo sapiens, UniProt Q14416); assay: Activity against mGluR2
Sequence of Metabotropic glutamate receptor 2 (Q14416 whole entry): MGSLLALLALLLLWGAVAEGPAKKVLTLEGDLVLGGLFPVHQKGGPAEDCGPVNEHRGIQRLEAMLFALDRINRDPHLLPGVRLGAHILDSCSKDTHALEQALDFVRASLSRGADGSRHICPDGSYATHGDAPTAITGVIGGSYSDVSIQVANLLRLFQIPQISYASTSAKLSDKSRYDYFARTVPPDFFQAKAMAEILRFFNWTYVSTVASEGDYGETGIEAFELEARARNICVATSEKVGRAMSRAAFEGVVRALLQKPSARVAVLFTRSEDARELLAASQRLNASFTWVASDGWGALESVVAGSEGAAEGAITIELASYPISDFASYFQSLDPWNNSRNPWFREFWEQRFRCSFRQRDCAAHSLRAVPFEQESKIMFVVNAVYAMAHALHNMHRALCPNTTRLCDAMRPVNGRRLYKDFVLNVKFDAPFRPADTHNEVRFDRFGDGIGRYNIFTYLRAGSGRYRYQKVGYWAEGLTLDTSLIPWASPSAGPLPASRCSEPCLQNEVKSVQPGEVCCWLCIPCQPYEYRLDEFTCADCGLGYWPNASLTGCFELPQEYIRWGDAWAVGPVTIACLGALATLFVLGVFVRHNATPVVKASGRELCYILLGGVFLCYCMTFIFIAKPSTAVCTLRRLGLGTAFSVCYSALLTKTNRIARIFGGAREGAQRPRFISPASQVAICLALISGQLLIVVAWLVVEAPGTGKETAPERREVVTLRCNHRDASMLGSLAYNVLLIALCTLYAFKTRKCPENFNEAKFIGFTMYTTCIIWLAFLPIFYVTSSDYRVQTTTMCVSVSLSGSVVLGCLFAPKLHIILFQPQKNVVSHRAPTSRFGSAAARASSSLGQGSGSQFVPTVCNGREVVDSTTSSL

[5] = target: Glutamate NMDA receptor; assay: Displacement of [3H]CGP-39653 from NMDA preferring iGlu receptor in rat brain; type: tissue-based
[6] = target: Glutamate receptor ionotropic, AMPA (Rattus norvegicus, UniProt P19490+P19491+P19492+P19493); assay: Displacement of [3H]AMPA from AMPA receptor in rat brain; type: tissue-based
Method in brief: (§2)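 Radioligand binding used rat brain membranes prepared by the Ransom and Stec method. Ligands were 5 nM [³H]AMPA for AMPA sites, 5 nM [³H]KAIN for kainate sites and 2 nM [³H]CGP 39653 for NMDA sites, and the value is reported as IC50.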

[7] = target: Metabotropic glutamate receptor 1 (Homo sapiens, UniProt Q13255); assay: Activity against mGluR1
Sequence of Metabotropic glutamate receptor 1 (Q13255 whole entry): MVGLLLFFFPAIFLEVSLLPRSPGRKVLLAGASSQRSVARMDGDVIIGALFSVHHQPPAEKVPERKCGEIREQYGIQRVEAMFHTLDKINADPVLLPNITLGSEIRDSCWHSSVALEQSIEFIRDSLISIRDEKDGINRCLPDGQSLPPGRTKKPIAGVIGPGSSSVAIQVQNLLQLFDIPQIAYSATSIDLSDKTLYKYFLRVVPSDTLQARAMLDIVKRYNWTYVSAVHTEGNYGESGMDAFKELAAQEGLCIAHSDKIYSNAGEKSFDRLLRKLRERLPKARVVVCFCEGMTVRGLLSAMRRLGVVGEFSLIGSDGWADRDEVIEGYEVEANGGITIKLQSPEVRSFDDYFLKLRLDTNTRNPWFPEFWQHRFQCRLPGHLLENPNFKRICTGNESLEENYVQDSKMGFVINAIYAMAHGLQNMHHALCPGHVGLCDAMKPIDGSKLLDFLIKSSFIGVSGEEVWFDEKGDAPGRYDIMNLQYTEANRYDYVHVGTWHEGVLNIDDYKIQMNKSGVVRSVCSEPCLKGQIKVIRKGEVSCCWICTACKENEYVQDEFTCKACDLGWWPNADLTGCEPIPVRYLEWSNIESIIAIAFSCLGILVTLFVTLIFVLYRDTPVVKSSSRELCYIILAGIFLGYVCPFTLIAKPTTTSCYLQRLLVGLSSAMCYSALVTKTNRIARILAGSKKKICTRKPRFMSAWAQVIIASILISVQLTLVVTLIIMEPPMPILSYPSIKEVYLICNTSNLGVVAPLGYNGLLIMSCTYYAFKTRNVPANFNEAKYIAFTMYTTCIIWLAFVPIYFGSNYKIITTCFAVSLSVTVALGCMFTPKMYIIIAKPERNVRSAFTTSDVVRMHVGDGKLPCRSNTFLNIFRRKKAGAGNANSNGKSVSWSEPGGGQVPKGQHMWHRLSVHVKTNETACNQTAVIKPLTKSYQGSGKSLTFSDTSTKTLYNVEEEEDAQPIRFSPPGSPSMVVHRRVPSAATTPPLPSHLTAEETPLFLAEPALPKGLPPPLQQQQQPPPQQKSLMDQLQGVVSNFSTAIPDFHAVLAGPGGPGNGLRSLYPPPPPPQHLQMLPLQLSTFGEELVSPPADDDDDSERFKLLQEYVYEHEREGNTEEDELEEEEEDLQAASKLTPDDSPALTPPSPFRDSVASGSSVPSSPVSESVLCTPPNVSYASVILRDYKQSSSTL

[8] = target: Glutamate receptor ionotropic, kainate; assay: Displacement of [3H]KAIN from kainate receptor in rat brain; type: tissue-based; method in brief: as §2

Sequence of Excitatory amino acid transporter 1 (P43003 whole entry): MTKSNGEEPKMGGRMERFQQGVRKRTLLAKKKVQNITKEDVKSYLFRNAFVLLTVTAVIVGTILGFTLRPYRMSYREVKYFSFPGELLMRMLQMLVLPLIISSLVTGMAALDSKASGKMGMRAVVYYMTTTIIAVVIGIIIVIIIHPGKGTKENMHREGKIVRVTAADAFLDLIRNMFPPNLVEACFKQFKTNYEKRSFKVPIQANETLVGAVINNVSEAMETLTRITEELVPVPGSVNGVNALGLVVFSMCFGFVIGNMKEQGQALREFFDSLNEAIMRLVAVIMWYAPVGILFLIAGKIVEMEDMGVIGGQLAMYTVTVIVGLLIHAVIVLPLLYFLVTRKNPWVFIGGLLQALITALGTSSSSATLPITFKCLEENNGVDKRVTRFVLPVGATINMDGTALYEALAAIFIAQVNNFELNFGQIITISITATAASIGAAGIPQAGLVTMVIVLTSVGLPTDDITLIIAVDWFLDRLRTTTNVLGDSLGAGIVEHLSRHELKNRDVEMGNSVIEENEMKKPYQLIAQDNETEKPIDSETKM

SMILES | Ki [1] | Ki [2] | Ki [3] | EC50 [4] | Ki [5] | IC50 [6] | EC50 [7] | IC50 [8]
O=C(O)[C@H]1CC2CC1[C@@H](C(=O)O)N2 (stereo partly specified) | > 400 µM | > 400 µM | > 400 µM | – | – | – | – | –
O=C(O)[C@H]1CC[C@H]2CN[C@H](C(=O)O)[C@H]21 | 127 µM | 52 µM | 46 µM | 1000 µM | 2.9 µM | > 100 µM | > 1000 µM | 14 µM
